Data: paper PMC3278212 (Bioorganic & medicinal chemistry letters, 2012)

Key:
[1] = system: MT-2 human T-cells; assay: Cytotoxicity: inhibition of MT-2 cell growth, MTT; format: cell-based; conditions: MT-2 cells
How it was run: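 Run alongside the HIV-1 IIIB protection assay in MT-2 human T-cells, with the MTT colorimetric method as read-out. CC50 is the concentration that inhibits MT-2 cell growth by 50%, obtained at the same time as the EC50 for protection of infected cells.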

[2] = system: IIIB strain of HIV-1; format: cell-based; conditions: HIV-1 IIIB, MT-2 cells

Compound: COc1nc(Nc2ccc(C#N)c(OCC=C(C)C)c2)nc(OCCCOc2nc(Nc3ccc(C#N)c(OCC=C(C)C)c3)nc(OC)n2)n1 [Compound 6b]
- cytotoxicity [1]: 20 to 40 µM

Compound: COc1nc(NCCNc2nc(Nc3ccc(C#N)c(OCC=C(C)C)c3)nc(OC)n2)nc(Nc2ccc(C#N)c(OCC=C(C)C)c2)n1 [Compound 6e]
- anti-viral activity below CC50 level [2]: did not show anti-viral activity below their CC50 levels

Compound: COc1nc(NCCCNc2nc(Nc3ccc(C#N)c(OCC=C(C)C)c3)nc(OC)n2)nc(Nc2ccc(C#N)c(OCC=C(C)C)c2)n1 [Compound 6f]
- anti-viral activity below CC50 level [2]: did not show anti-viral activity below their CC50 levels

Compound: COc1nc(Nc2ccc(C#N)c(OCC=C(C)C)c2)nc(OCCOc2nc(Nc3ccc(C#N)c(OCC=C(C)C)c3)nc(OC)n2)n1 [Compound 6a]
- cytotoxicity [1]: 20 to 40 µM
